{"source": "ChEMBL document CHEMBL4024769", "about": "“Synthesis and Investigation of Photophysical and Biological Properties of Novel S-Containing Bacteriopurpurinimides” (J Med Chem, 2017)", "key": {"[1]": {"assay": "(§1) Phototoxicity against rat Sarcoma M1 cells implanted in rat assessed as mitotic index at 2.5 mg/kg, ip administered as single dose on day 11 after inoculation followed by 300 J/cm2 irradiation after 2.5 to 3 hrs measured on day 3 post photodynamic therapy (reference value: 1.84 +/- 0.04%)", "assay_type": "functional", "in_short": "(§2)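 Rats with M1 sarcoma implanted subcutaneously in the left thigh were randomized on day 10, 25 per group. Single ip dose of 2.5 mg/kg on day 11; laser irradiation 2.5–3 h later at 810 nm, 0.51 W/cm2, 300 J/cm2, 10 min over a 1.5 cm field. Five rats sampled per time point for H&E histology, PCNA immunohistochemistry (1:200) and tumor volume. Untreated controls; Student's test, p < 0.05.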"}, "[2]": {"assay": "Pro-oxidant activity in 1% cremophor EL or rose Bengal assessed as singlet oxygen radical generation by measuring photo-induced fading of 4-nitroso-N,N-dimethylaniline at 3.4 uM in presence of laser radiation and histidine measured every 5 to 10 mins in presence of singlet oxygen quencher NaN3 by absorption spectroscopy", "assay_type": "functional"}, "[3]": {"assay": "Drug uptake in kidney tumor of F1 mouse implanted with mouse S37 cells assessed as normalized fluorescence at 2.5 mg/kg, iv measured after 24 hrs post injection in presence of He-Ne laser radiation by local fluorescence spectroscopic analysis", "assay_type": "ADME, organism-based", "conditions": "in vivo", "in_short": "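Single iv dose of 2.5 mg/kg given to F1 mice bearing S37 sarcoma. Skin, muscle, liver, kidney, spleen and tumor taken from three animals each at 0.25, 0.5, 2, 4 and 24 h and read ex vivo by contact local fluorescence spectroscopy. He–Ne 632.8 nm excitation; 640–900 nm integral normalized to backscattered laser signal (FN).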"}, "Sarcoma M1": {"system": "Sarcoma M1", "assay": "Phototoxicity against rat Sarcoma M1 cells implanted in rat assessed as deposition of fragments of proliferated tumor parenchyma at 2.5 mg/kg, ip administered as single dose on day 11 post inoculation followed by 300 J/cm2 irradiation after 2.5 to 3 hrs measured on day 2 post photodynamic therapy", "assay_type": "functional, organism-based"}, "[4]": {"assay": "as §1, with “as volume of PCNA-positive cells in tumor parenchyma” for “as mitotic index”, “day 12” for “day 3”, “value: 72” for “value: 1.84”, “+/- 5%)” for “+/- 0.04%)”", "assay_type": "functional", "in_short": "as §2"}, "[5]": {"assay": "Phototoxicity against mouse S37 cells assessed as cell growth inhibition preincubated for 4 hrs with subsequent 10 J/cm2 irradiation followed by incubation in absence of compound for 24 hrs by MTT assay", "assay_type": "functional", "conditions": "S37, light or radiation study", "in_short": "(§3)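 S37 cells treated with 0.05–28 μM compound added 24 h after plating. After 0.25–6 h incubation, cells were irradiated with a halogen lamp through a KS-19 filter (720 nm) at 21.0 ± 1.0 mW/cm2, 10 J/cm2, with or without removing the compound. MTT read 24 h later; 50% growth inhibition taken as the value, mean of three tests.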"}, "[6]": {"assay": "Phototoxicity against rat Sarcoma M1 cells implanted in rat assessed as apoptotic index at 2.5 mg/kg, ip administered as single dose on day 11 after inoculation followed by 300 J/cm2 irradiation after 2.5 to 3 hrs measured on day 12 post photodynamic therapy (reference value: 0.37 +/- 0.06%)", "assay_type": "functional", "in_short": "as §2"}, "[7]": {"assay": "as §1, with “volume of tumor parenchyma” for “mitotic index”, “therapy by hematoxylin and eosin staining based assay” for “therapy”, “70” for “1.84”, “4%)” for “0.04%)”", "assay_type": "functional", "in_short": "(§4)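 Rat M1 sarcoma was implanted subcutaneously in the left thigh, with randomisation on day 10. A single 2.5 mg/kg ip dose was given on day 11, then 810 nm laser (0.51 W/cm2, 300 J/cm2, 10 min) after 2.5−3 h. Tumours were sectioned on days 1, 3 and 12 after PDT (controls days 12, 14, 23), five animals per point. Parenchyma and necrotic zone volumes were estimated on hematoxylin and eosin staining.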"}, "[8]": {"assay": "Phototoxicity against rat Sarcoma M1 cells implanted in rat assessed as tumor volume at 2.5 mg/kg, ip administered as single dose on day 11 after inoculation followed by 300 J/cm2 irradiation after 2.5 to 3 hrs measured on day 1 post photodynamic therapy (reference value: 1.22 +/- 0.18 mm3)", "assay_type": "functional", "in_short": "as §2"}, "[9]": {"assay": "Phototoxicity against mouse S37 cells implanted in F1 mouse assessed as tumor growth inhibition at 5 mg/kg, iv preincubated for 30 mins with subsequent 150 J/cm2 irradiation measured on day 15 post irradiation relative to control", "assay_type": "functional", "conditions": "S37, light or radiation study, read-out: TGI", "in_short": "(§5)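 S37 sarcoma mice treated on day 7 of tumor growth with compound iv; tumors 140–160 mm3 beforehand, droperidol 0.25 mg ip as anesthetic. LED irradiation at 800 ± 21 nm, 100 mW/cm2, 150 J/cm2, given 15 or 30 min after dosing. Controls got iv 0.9% NaCl. Volume = d1×d2×d3×0.52; TGI = […]×100%.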"}, "[10]": {"assay": "Phototoxicity against rat Sarcoma M1 cells implanted in rat assessed as volume of PCNA-positive cells in tumor parenchyma at 2.5 mg/kg, ip administered as single dose on day 11 after inoculation followed by 300 J/cm2 irradiation after 2.5 to 3 hrs measured on day 1 post photodynamic therapy (reference value: 71 +/- 3 %)", "assay_type": "functional", "in_short": "as §2"}, "[11]": {"assay": "Phototoxicity against rat Sarcoma M1 cells implanted in rat assessed as volume of tumor parenchyma at 2.5 mg/kg, ip administered as single dose on day 11 after inoculation followed by 300 J/cm2 irradiation after 2.5 to 3 hrs measured on day 12 post photodynamic therapy by hematoxylin and eosin staining based assay (reference value: 56 +/- 3%)", "assay_type": "functional", "in_short": "as §4"}, "[12]": {"assay": "Phototoxicity against rat Sarcoma M1 cells implanted in rat assessed as volume of tumor necrotic zones at 2.5 mg/kg, ip administered as single dose on day 11 after inoculation followed by 300 J/cm2 irradiation after 2.5 to 3 hrs measured on day 3 post photodynamic therapy (reference value: 30 +/- 4%)", "assay_type": "functional", "in_short": "as §4"}, "[13]": {"assay": "Phototoxicity against rat Sarcoma M1 cells implanted in rat assessed as tumor volume at 2.5 mg/kg, ip administered as single dose on day 11 after inoculation followed by 300 J/cm2 irradiation after 2.5 to 3 hrs measured on day 3 post photodynamic therapy (reference value: 1.6 +/- 0.3 mm3)", "assay_type": "functional", "in_short": "as §2"}, "[14]": {"assay": "Phototoxicity against mouse S37 cells implanted in F1 mouse assessed as tumor growth inhibition at 5 mg/kg, iv preincubated for 15 mins with subsequent 150 J/cm2 irradiation measured on day 8 post irradiation relative to control", "assay_type": "functional", "conditions": "S37, light or radiation study, read-out: TGI", "in_short": "as §5"}, "[15]": {"assay": "Phototoxicity against mouse S37 cells implanted in F1 mouse assessed as tumor growth inhibition at 5 mg/kg, iv preincubated for 15 mins with subsequent 150 J/cm2 irradiation measured on day 15 post irradiation relative to control", "assay_type": "functional", "conditions": "S37, light or radiation study, read-out: TGI", "in_short": "as §5"}, "[16]": {"assay": "Phototoxicity against mouse S37 cells implanted in F1 mouse assessed as tumor growth inhibition at 2.5 mg/kg, iv preincubated for 15 mins with subsequent 150 J/cm2 irradiation measured on day 15 post irradiation relative to control", "assay_type": "functional", "conditions": "S37, light or radiation study, read-out: TGI", "in_short": "as §5"}, "[17]": {"assay": "Phototoxicity against mouse S37 cells implanted in F1 mouse assessed as tumor growth inhibition at 5 mg/kg, iv preincubated for 15 mins with subsequent 150 J/cm2 irradiation measured on day 11 post irradiation relative to control", "assay_type": "functional", "conditions": "S37, light or radiation study, read-out: TGI", "in_short": "as §5"}, "[18]": {"assay": "Phototoxicity against mouse S37 cells implanted in F1 mouse assessed as tumor growth inhibition at 2.5 mg/kg, iv preincubated for 15 mins with subsequent 150 J/cm2 irradiation measured on day 18 post irradiation relative to control", "assay_type": "functional", "conditions": "S37, light or radiation study, read-out: TGI", "in_short": "as §5"}, "[19]": {"assay": "Phototoxicity against mouse S37 cells assessed as cell growth inhibition preincubated for 6 hrs with subsequent 10 J/cm2 irradiation followed by incubation in absence of compound for 24 hrs by MTT assay", "assay_type": "functional", "conditions": "S37, light or radiation study", "in_short": "as §3"}}, "note": "Active and inactive are the calls of the source. No cut-off for these calls is given here."}
{"smiles": "CCCO/N=C(\\C)c1c(C)c2cc3nc(c4c5[nH]c(cc6nc(cc1[nH]2)[C@@H](C)[C@@H]6CC)c(C)c5C(=O)N(OCCC)C4=O)[C@H](CCC(=O)NCCSSCCNC(=O)CC[C@@H]1c2nc(cc4[nH]c(cc5nc(cc6[nH]c7c2C(=O)N(OCCC)C(=O)c7c6C)[C@H](CC)[C@H]5C)c(/C(C)=N/OCCC)c4C)[C@H]1C)[C@H]3C", "values": [{"measurement": "Activity", "setting": "[1]", "result": 1.84, "unit": "%"}, {"measurement": "Activity", "setting": "[2]", "result": "inactive"}, {"measurement": "Drug uptake", "setting": "[3]", "result": "Active"}, {"measurement": "Activity", "setting": "Sarcoma M1", "result": "Active"}, {"measurement": "Activity", "setting": "[4]", "result": 39, "unit": "%"}, {"measurement": "CC50", "setting": "[5]", "result": 50, "unit": "nM"}, {"measurement": "Activity", "setting": "[6]", "result": 0.42, "unit": "%"}, {"measurement": "Activity", "setting": "[7]", "result": 23, "unit": "%"}, {"measurement": "Activity", "setting": "[8]", "result": 1.13, "unit": "mm3"}, {"measurement": "inhibition in vivo at 5 mg/kg", "setting": "[9]", "result": 100, "unit": "%"}, {"measurement": "Activity", "setting": "[10]", "result": 26, "unit": "%"}, {"measurement": "Activity", "setting": "[11]", "result": 30, "unit": "%"}, {"measurement": "Activity", "setting": "[12]", "result": 77, "unit": "%"}, {"measurement": "Activity", "setting": "[13]", "result": 0.59, "unit": "mm3"}]}
{"smiles": "CCCO/N=C(\\C)c1c(C)c2cc3nc(c4c5[nH]c(cc6nc(cc1[nH]2)[C@H](C)[C@H]6CC)c(C)c5C(=O)N(OCCC)C4=O)[C@@H](CCC(=O)OC)[C@@H]3C", "values": [{"measurement": "inhibition in vivo at 5 mg/kg", "setting": "[14]", "result": 100, "unit": "%"}, {"measurement": "inhibition in vivo at 5 mg/kg", "setting": "[15]", "result": 100, "unit": "%"}, {"measurement": "inhibition in vivo at 2.5 mg/kg", "setting": "[16]", "result": 100, "unit": "%"}, {"measurement": "inhibition in vivo at 5 mg/kg", "setting": "[17]", "result": 100, "unit": "%"}, {"measurement": "inhibition in vivo at 2.5 mg/kg", "setting": "[18]", "result": 100, "unit": "%"}, {"measurement": "CC50", "setting": "[19]", "result": 110, "unit": "nM"}]}
